Each structure is given as a SMILES string. A value given as a limit tells only on which side of the number the result lay.

In test [1] the target is T1, Hematopoietic prostaglandin D synthase (Homo sapiens, UniProt O60760). Description: Inhibition of human H-PGDS expressed in Escherichia coli BL21 assessed as rate of glutathione-chloro-dinitro benzene conjugation. The gist of the method:
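Recombinant human H-PGDS from E. coli BL21 DE3 (pET17b, uninduced), GSH-affinity purified. Reaction: 0.1 M Tris HCl pH 8.0, 2 mM MgCl2, 1 mM CDNB, 2 mM GSH, 2.5 ng/ml enzyme, 10% (v/v) ethanol. Conjugate formation followed at A340 nm over 10 min, 25 C. Eight inhibitor concentrations bracketing IC50, background-corrected for solvent. Nonlinear regression, triplicates, mean ± SEM.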

Test [2] has as its target T1, Hematopoietic prostaglandin D synthase. Description: Inhibition of human H-PGDS expressed in Escherichia coli BL21 assessed as rate of glutathione-chloro-dinitro benzene conjugation at 50 uM. A digest of the protocol:
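GSH–CDNB conjugation by E. coli BL21 DE3-expressed, GSH-affinity purified human H-PGDS (2.5 ng/ml). Buffer was 0.1 M Tris HCl pH 8.0 with 2 mM MgCl2, 1 mM CDNB, 2 mM GSH and 10% ethanol. Read at A340 nm over 10 min at 25 C. Percent inhibition at 50 uM inhibitor, mean ± SD of triplicates.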

T1 sequence (O60760 whole entry): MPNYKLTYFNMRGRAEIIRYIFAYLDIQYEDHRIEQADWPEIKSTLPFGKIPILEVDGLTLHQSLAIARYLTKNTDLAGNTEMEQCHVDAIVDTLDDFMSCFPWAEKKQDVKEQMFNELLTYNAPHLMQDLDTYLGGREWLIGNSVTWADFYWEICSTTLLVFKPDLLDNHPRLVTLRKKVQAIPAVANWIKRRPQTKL

Usually IC50 stands for the point on the concentration scale where inhibition reaches its midpoint. For orientation: inhibition means the drop in the measured response relative to a control, in per cent. In the case of `Nc1c(S(=O)(=O)O)cc(Nc2ccc(Nc3nc(Cl)nc(Nc4ccccc4S(=O)(=O)O)n3)c(S(=O)(=O)O)c2)c2c1C(=O)c1ccccc1C2=O` [CIBACRON BLUE], the IC50 in test [1] came out at 0.2 µM. For the same molecule, the inhibition in test [2] amounted to 100%.
For the molecule `O=C(O)CCn1c2c(c3ccccc31)C[C@H](NS(=O)(=O)c1ccc(F)cc1)CC2`, the inhibition in test [2] is 0%.
Same read-out and setting: next, `Cc1cc(CC(=O)O)n(C)c1C(=O)c1ccc(Cl)cc1`: 0%.
On to `COC(=O)Nc1nc2cc(C(=O)c3cccs3)ccc2[nH]1`, for which the inhibition in test [2] was found to be 42.6%.
For the molecule `O=C(O)Cc1ccccc1Nc1c(Cl)cccc1Cl`, the inhibition in test [2] was determined as 0%.
Turning to `O=C(O)c1cc(/N=N/c2ccc(S(=O)(=O)Nc3ccccn3)cc2)ccc1O`, the inhibition in test [2] was 0%.
On the same count and under the same terms, to `O=C(O)COc1ccc(C(=O)c2cccs2)c(Cl)c1Cl` belongs 0%.
In the case of `COc1ccc(C(=O)c2cccs2)cc1`, the IC50 in test [1] was 105 µM. Moreover, the inhibition in test [2] is 41.8%.
For the molecule `O=C(O)c1ccc2ccccc2c1Br`, the inhibition in test [2] came to 5.1%.
Consider `O=C1OC(c2ccc(O)c(S(=O)(=O)O)c2)(c2ccc(O)c(S(=O)(=O)O)c2)c2c(Br)c(Br)c(Br)c(Br)c21` [SULFOBROMOPHTHALEIN], for which, in test [1], the IC50 was 27 µM. Also, the inhibition in test [2] amounted to 66.9%.
Take `COc1ccc2c(c1)c(CC(=O)O)c(C)n2C(=O)c1ccc(Cl)cc1`: in test [2], the inhibition came to 0%.
Same read-out and setting: next, `O=C(O)CCCCCC[C@H]1C(=O)NC(=O)N1CCC(O)C1CCCCC1` (stereo not given in full): 17%; `O=C(Nc1ccccc1)Nc1cccc(C(=O)O)c1`: 8.6%.
For `O=C(c1ccccc1)c1cccs1`, the IC50 in test [1] stood at 9.2 µM. Besides, in test [2], the inhibition worked out at 78.2%.
Taken in the same sequence, the figures for `c1ccc(C(OC2CCN(CCCc3nnn[nH]3)CC2)c2ccccc2)cc1` were 1.8 µM and 100%.
For `COC(=O)Nc1nc2cc([S+]([O-])c3ccccc3)ccc2[nH]1` (stereo not given), in test [2], the inhibition turned out to be 0%.
In the case of `COC(=O)Nc1nc2ccc([S+]([O-])c3ccccc3)cc2[nH]1` (stereo not given) [OXFENDAZOLE], in test [1], the IC50 is over 300 µM.
As for `C=C(CC)C(=O)c1ccc(OCC(=O)O)c(Cl)c1Cl` [ETHACRYNIC ACID], the half-inhibitory concentration (IC50) in test [1] came to 122 µM. Further, the inhibition in test [2] turned out to be 25.3%.
As to `CC1(C)Cc2c(-c3ccccc3)c(-c3ccc(Cl)cc3)c(CC(=O)O)n2C1`, in test [2], the inhibition turned out to be 0%.

Values taken from ChEMBL document CHEMBL1154723, “Identification and characterisation of new inhibitors for the human hematopoietic prostaglandin D2 synthase” (Eur J Med Chem, 2010).
